According to ChEMBL document CHEMBL1123710, “Molecular structure of the dihydropyridazinone cardiotonic 1,3-dihydro-3,3-dimethyl-5-(1,4,5,6-tetrahydro-6-oxo-pyridazinyl)- 2H-indol-2-one, a potent inhibitor of cyclic AMP phosphodiesterase” (1987):

Columns and labels:
Canis familiaris [1] = test: Percent increase in heart rate (HR) in anesthetized dogs was determined; type: functional, Canis lupus familiaris
Canis familiaris [2] = test: Percent decrease in mean arterial blood pressure (MAP) was determined in anesthetized dogs; type: functional, Canis lupus familiaris
Summary of the method: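 Femoral arterial pressure in anesthetized dogs via heparin-filled catheter and pressure transducer; baseline MAP 99 ± 3 mmHg. Escalating iv doses via femoral vein every 5 min, peak responses taken. Value is percent change in mean arterial pressure at the inotropic ED50 dose.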

Canis familiaris [3] = test: Myocardial contractility was determined after intravenous administration in phenobarbital-anesthetized dogs; type: functional; conditions: Canis lupus familiaris, Myocardium
Summary of the method: (§1)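 Dogs under anesthesia; Walton-Brodie strain-gauge arch sutured to right ventricle, tension set at 50 g. Increasing iv doses via femoral vein at 5-min intervals, peak responses recorded; vehicle injections tested. Inotropic ED50 by linear regression, mean ± SEM. Preload/afterload independence confirmed with dextran bolus and aortic compression.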

Canis familiaris [4] = test: Myocardial contractility was determined after intravenous administration in phenobarbital anesthetized dogs (n=4).; type: functional; conditions: Canis lupus familiaris, Myocardium; summary of the method: as §1
Canis familiaris [5] = test: Myocardial contractility was determined after intravenous administration in phenobarbital-anesthetized dogs (n=4).; type: functional; conditions: Canis lupus familiaris, Myocardium; summary of the method: as §1

Row | SMILES | Increase (Canis familiaris [1]) [%] | Decrease (Canis familiaris [2]) [%] | ED50 (Canis familiaris [3]) [µg/kg] | ED50 (Canis familiaris [4]) [µg/kg] | ED50 (Canis familiaris [5]) [µg/kg]
1 | CC1(C)C(=O)Nc2ccc(-c3ccc(O)nn3)cc21 | 24 | 18 | 7.4 |  | 
2 | Cc1cc(O)nnc1-c1ccc2c(c1)C(C)(C)C(=O)N2 | 15 | 20 |  | 32.6 | 
3 | CC1CC(=O)NN=C1c1ccc2c(c1)C(C)(C)C(=O)N2 (configuration not stated) | 20 | 31 |  |  | 3.6
4 | CC1(C)C(=O)Nc2ccc(C3=NNC(=O)CC3)cc21 [INDOLIDAN] | 12 | 15 |  |  | 6.8
